Source: ChEMBL document CHEMBL2311282, “Asymmetric synthesis and anti-protozoal activity of the 8,4'-oxyneolignans virolin, surinamensin and analogues” (Eur J Med Chem, 2013)
Converted amounts (≈) assume the structure as drawn.

How the values were obtained:
Leishmania donovani = assay: Anti-protozoal activity against Leishmania donovani MHOM-ET-67/L82 amastigotes after 72 hrs by Alamar blue assay; type: functional, organism-based; settings: MHOM-ET-67/L82, 72 h
[1] = Toxicity against rat L6 cells after 72 hrs by Alamar blue assay; type: cell-based
In short: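 Cytotoxicity was measured on the L6 rat skeletal myoblast cell line, with podophyllotoxin as the positive control.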

Plasmodium falciparum = assay: Anti-protozoal activity against Plasmodium falciparum K1 IEF stage after 72 hrs by [3H]hypoxanthine incorporation assay; type: functional, organism-based
In short: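 P. falciparum K1 strain was tested at the IEF stage, with chloroquine as the positive control.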

Structure (SMILES) | IC50 (Leishmania donovani) | IC50 at 72 h [1] | IC50 (Plasmodium falciparum)
C/C=C/c1ccc(O[C@H](C)[C@@H](O)c2ccc3c(c2)OCO3)c(OC)c1 | 6.82 mg/L (≈ 19.9 µM) | 15.3 mg/L (≈ 44.7 µM) | 4.59 mg/L (≈ 13.4 µM)
COc1cc(Br)ccc1O[C@H](C)[C@H](O)c1ccc2c(c1)OCO2 | 9.2 mg/L (≈ 24.1 µM) | 48.2 mg/L (≈ 126 µM) | 10.8 mg/L (≈ 28.3 µM)
CCCCCCCCCCCCCCCCOP(=O)([O-])OCC[N+](C)(C)C [MILTEFOSINE] | 0.144 mg/L (≈ 0.353 µM) |  | 
COc1ccc([C@H](O)[C@@H](C)Oc2ccc(Br)cc2OC)cc1 | 4.79 mg/L (≈ 13 µM) | 13.5 mg/L (≈ 36.8 µM) | 4.31 mg/L (≈ 11.7 µM)
COCO[C@H](c1ccc(OC)c(OC)c1)[C@@H](C)Oc1ccc(Br)cc1OC | 60.3 mg/L (≈ 137 µM) | 50.6 mg/L (≈ 115 µM) | 49.3 mg/L (≈ 112 µM)
COc1cc(Br)ccc1O[C@H](C)[C@@H](O)c1cc(OC)c(OC)c(OC)c1 | 11.3 mg/L (≈ 26.4 µM) | 20.3 mg/L (≈ 47.5 µM) | 8.47 mg/L (≈ 19.8 µM)
C/C=C/c1ccc(O[C@H](C)[C@@H](O)c2ccc(OC)c(OC)c2)c(OC)c1 | 10.6 mg/L (≈ 29.6 µM) | 13.2 mg/L (≈ 36.8 µM) | 1.71 mg/L (≈ 4.77 µM)
COc1ccc([C@@H](O)[C@@H](C)Oc2ccc(Br)cc2OC)cc1OC | 10.8 mg/L (≈ 27.2 µM) | 20.9 mg/L (≈ 52.6 µM) | 2.5 mg/L (≈ 6.29 µM)
C/C=C/c1ccc(O[C@H](C)[C@H](O)c2ccc3c(c2)OCO3)c(OC)c1 | 10.2 mg/L (≈ 29.8 µM) | 14.7 mg/L (≈ 42.9 µM) | 1.73 mg/L (≈ 5.05 µM)
COc1cc(-c2ccccc2)ccc1O[C@H](C)[C@@H](O)c1ccccc1 | 2.48 mg/L (≈ 7.42 µM) | 11.2 mg/L (≈ 33.5 µM) | 5.99 mg/L (≈ 17.9 µM)
CCN(CC)CCCC(C)Nc1ccnc2cc(Cl)ccc12 (stereo unspecified) [CHLOROQUINE] |  |  | 0.54 mg/L (≈ 1.69 µM)
C/C=C/c1ccc(O[C@H](C)[C@@H](O)c2ccccc2)c(OC)c1 | 2.29 mg/L (≈ 7.67 µM) | 11.9 mg/L (≈ 39.9 µM) | 3.23 mg/L (≈ 10.8 µM)
C/C=C/c1ccc(O[C@H](C)[C@@H](OCOC)c2ccccc2)c(OC)c1 | 52.5 mg/L (≈ 153 µM) | 52.3 mg/L (≈ 153 µM) | 47.3 mg/L (≈ 138 µM)
C/C=C/c1ccc(O[C@H](C)[C@@H](O)c2ccc(OC)cc2)c(OC)c1 | 5.54 mg/L (≈ 16.9 µM) | 15.5 mg/L (≈ 47.2 µM) | 1.33 mg/L (≈ 4.05 µM)
COc1ccc(C(=O)[C@@H](C)Oc2ccc(Br)cc2OC)cc1OC | 12.1 mg/L (≈ 30.6 µM) | 41.6 mg/L (≈ 105 µM) | 3.12 mg/L (≈ 7.89 µM)
